Published values collected from several papers.
Compare with care: the assays were run in different laboratories.
RPS6KA4 N-terminal kinase domain: Ribosomal protein S6 kinase alpha-4, N-terminal kinase domain (RPS6KA4, Homo sapiens, UniProt O75676)
RPS6KA4: Ribosomal protein S6 kinase alpha-4 (RPS6KA4, Homo sapiens, UniProt O75676)
RPS6KA4 C-terminal kinase domain: Ribosomal protein S6 kinase alpha-4, C-terminal kinase domain (RPS6KA4, Homo sapiens, UniProt O75676)

| Structure (SMILES) | target | effect on | action | technique | tested at | measurement | result |
| --- | --- | --- | --- | --- | --- | --- | --- |
| Cc1nc(C2CCN(C(=O)c3ccc(OC(F)(F)F)cc3N)CC2)c2ncc(N3CCN(C)CC3)cc2n1 | RPS6KA4 N-terminal kinase domain | cell-free assay |  | competition with immobilised ligand | 1 µM | remaining binding | 100% |
| Cc1cc(NC(=O)c2cccc3cc(-c4cccc5[nH]nc(N)c45)ccc23)ccc1F | RPS6KA4 | enzyme activity | inhibitor |  | 0.1 µM | activity vs control | 103% |
| Cc1cc(C)c(-n2ccn3nc(-c4cccnc4)cc23)cc1NC(=O)c1cc(C#N)cc(S(F)(F)(F)(F)F)c1 | RPS6KA4 N-terminal kinase domain | cell-free assay |  | competition with immobilised ligand | 0.1 µM | remaining binding | 100% |
| Cn1cncc1C1=CN(c2ncnc3[nH]cnc23)CCS1 | RPS6KA4 | enzyme activity | inhibitor | radiometric | 50 nM | inhibition | 13.3% |
| CC(=O)C1=C(C)N(c2cccc(C(F)(F)F)c2)C(=O)N[C@@H]1c1ccc(C#N)nc1 | RPS6KA4 C-terminal kinase domain | cell-free assay |  | competition with immobilised ligand | 1 µM | remaining binding | 78.8% |
| Clc1ccc(Nc2nnc(Cc3ccncc3)c3ccccc23)cc1 | RPS6KA4 | cell-free assay |  |  | 0.5 µM | remaining signal | 98% |
| C[C@H]1CCN(c2nccc(-c3cnn4ncccc34)n2)C1 | RPS6KA4 N-terminal kinase domain | binding |  | competition with immobilised ligand | 1 µM | remaining binding | 93% |
| CCC(=O)N[C@H]1CC[C@@H](C(=O)N(C)c2ccc(-c3nc4ccccc4o3)cc2)C1 | RPS6KA4 N-terminal kinase domain | cell-free assay |  | competition with immobilised ligand | 1 µM | remaining binding | 100% |
| CCCOc1ccc(OC)c(F)c1C(=O)c1ccc(C(=O)N[C@@H]2CNC[C@H]2NC(=O)c2ccc3[nH]ncc3c2)cc1 | RPS6KA4 | enzyme activity | inhibitor |  | 10 µM | remaining activity | 4% |
| CC(C)(C)c1nc2c(s1)c1nc(N)ncc1c1ccc(NS(=O)(=O)c3c(F)cccc3F)c(F)c12 | RPS6KA4 | enzyme activity | inhibitor | radiometric | 1 µM | remaining activity | 84% |
| CNc1cccc2cc(C(=O)Nc3ccc(C(=O)O)cc3)c(=O)[nH]c12 | RPS6KA4 | enzyme activity | inhibitor |  | 10 µM | inhibition | 8.2% |
| O=C1Nc2ccc(Cl)cc2C1=Cc1cc(Cl)c(O)c(Cl)c1 | RPS6KA4 | cell-free assay |  |  | 0.5 µM | remaining signal | 98% |
| CCS(=O)(=O)c1cc2cc(C[C@@](O)(CC(C)(C)c3ccc(F)cc3C(N)=O)C(F)(F)F)[nH]c2cn1 | RPS6KA4 N-terminal kinase domain | cell-free assay |  | competition with immobilised ligand | 1 µM | remaining binding | 78% |
| Nc1ncnc2occ(-c3ccc(NC(=O)Nc4cc(C(F)(F)F)ccc4F)cc3)c12 | RPS6KA4 N-terminal kinase domain | cell-free assay | inhibitor |  | 20 µM | remaining signal | 2.1% |
| CCCS(=O)(=O)Nc1ccc(F)c(C(=O)c2c[nH]c3ncc(-c4ccc(Cl)cc4)cc23)c1F | RPS6KA4 | enzyme activity | inhibitor |  | 1 µM | inhibition | < 10% |
| COc1cc2ncnc(Nc3ccc(Oc4ccccc4)c(C)c3C)c2cc1OC | RPS6KA4 | enzyme activity | inhibitor |  | 1 µM | inhibition | -5% |

| Structure (SMILES) | target | effect on | action | technique | tested at | measurement | result |
| --- | --- | --- | --- | --- | --- | --- | --- |
| CCCCNc1ncc2c(-c3ccc(F)cc3)nn(C[C@H]3CC[C@H](N)CC3)c2n1 | RPS6KA4 N-terminal kinase domain | target engagement in cells | inhibitor | chemoproteomics | 20 mM | inhibition | 22% |
| CC(=O)N1CCC(c2ccc(C(=O)NC(=N)N)cc2C(F)(F)F)CC1 | RPS6KA4 C-terminal kinase domain | cell-free assay |  | competition with immobilised ligand | 1 µM | remaining binding | 100% |
| N[C@@H]1CCN(c2nccc(-c3cnn4ncccc34)n2)C1 | RPS6KA4 N-terminal kinase domain | binding |  | competition with immobilised ligand | 1 µM | remaining binding | 100% |
| Cc1sc(C(=O)NC2COC2)cc1-n1cc(NC(=O)Nc2c(F)cccc2Cl)cn1 | RPS6KA4 | enzyme activity | inhibitor |  | 10 µM | remaining activity | 105% |
| Cc1ccc(C(=O)NCc2ccsc2)cc1C#Cc1cn(C(C)C)c2ncnc(N)c12 | RPS6KA4 | enzyme activity | inhibitor |  | 1 µM | activity vs control | 107% |
| O=C(Nc1cnn(-c2csc(C(=O)NC3COC3)c2)c1)Nc1ccccc1Cl | RPS6KA4 | enzyme activity | inhibitor |  | 5 µM | remaining activity | 90.7% |
| CCOc1cc(-c2nncn2C)ccc1Nc1ncc2cc(C)nc(NCC(C)(C)C)c2n1 | RPS6KA4 | enzyme activity | inhibitor | FRET | 1 µM | inhibition | < 15% |
| N#CCCc1ccc2c(c1)-c1[nH]c3ccc([N+](=O)[O-])cc3c1CC(=O)N2 | RPS6KA4 | cell-free assay |  |  | 0.5 µM | remaining signal | 85.8% |
| CCN(CC)c1ccc(C2=NNC(=O)CC2C)cc1[N+](=O)[O-] (stereo not shown) | RPS6KA4 | enzyme activity | inhibitor |  | 10 µM | remaining activity | 82% |
| CC1CCCN1c1nccc(-c2cnn3ncccc23)n1 (stereo not shown) | RPS6KA4 N-terminal kinase domain | binding |  | competition with immobilised ligand | 1 µM | remaining binding | 99% |
| Cc1ccc(C(=O)Nc2ccc(CN3CCN(C)CC3)c(C(F)(F)F)c2)cc1C#Cc1cnc2cccnn12 | RPS6KA4 | enzyme activity | inhibitor |  | 23.5 nM | activity vs control | 100% |
| CO[C@H]1CC[C@H](CNc2ccc(S(=O)(=O)NC(=O)c3ccc(N4CCN(CC5=C(c6ccc(Cl)cc6)CC(C)(C)CC5)CC4)cc3Oc3cnc4[nH]ccc4c3)cc2[N+](=O)[O-])CC1 | RPS6KA4 N-terminal kinase domain | cell-free assay |  | competition with immobilised ligand | 1 µM | remaining binding | 95% |
| O=C1NC(=O)c2cc(Nc3ccc(F)cc3)c(Nc3ccc(F)cc3)cc21 | RPS6KA4 | cell-free assay |  |  | 0.5 µM | remaining signal | 102% |
| O=C(Nc1cccnn1)N1CCC(=Cc2cccc(Oc3ccc(C(F)(F)F)cn3)c2)CC1 | RPS6KA4 N-terminal kinase domain | cell-free assay |  | competition with immobilised ligand | 1 µM | remaining binding | 98% |
| CN(C)c1nccc(-c2cnn3ncccc23)n1 | RPS6KA4 C-terminal kinase domain | binding |  | competition with immobilised ligand | 1 µM | remaining binding | 84% |
